# Test results reported in PubChem BioAssay AID651577 (The Scripps Research Institute Molecular Screening Center, 2012).
# Active and inactive are the calls of the source.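 The calls were made as follows: active = IC50 at or below 10 µM; inactive = IC50 above 10 µM.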
# Target: HCV core protein (core106) dimerization
# Test: inhibitors of HCV core self-association, IC50 – biochemical, AlphaScreen luminescence, powder samples, late-stage follow-up (AID 651577)
# Details: AlphaScreen GST-/Flag-core106 dimerization
# In short: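 Material – GST- and Flag-tagged HCV core106 proteins · Also added – Anti-Flag acceptor and glutathione donor beads, 20 µg/mL each · Doses – 10-point concentration series of powder samples · Times – 1 h tagged-protein preincubation at room temperature, then 1 h per bead · Technique – AlphaScreen luminescence · Measure – IC50 from four-parameter sigmoidal curve fit · Replicates – triplicate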
row,IC50,Structure (SMILES)
1,1900 nM,Cc1ccc(Cc2c(C)nc3nc(SCC(=O)NCCN4CCCCCC4)nn3c2C)cc1
2,inactive,Cc1ccc(Cc2c(C)nc3nc(SCC(=O)NCCN4CCN(Cc5ccccc5)CC4)nn3c2C)cc1
3,2600 nM,Cc1ccc(Cc2c(C)nc3nc(SCC(=O)NCCN4CCCN(S(=O)(=O)c5ccc(C)cc5)CC4)nn3c2C)cc1
4,inactive,Cc1ccc(Cc2c(C)nc3nc(SCC(=O)NCCN4CCN(CCc5ccccc5)CC4)nn3c2C)cc1
5,9900 nM,Cc1ccc(Cc2c(CCc3ccccc3)nc3nc(SC(Cc4ccccc4)C(=O)NCCN4CCOCC4)nn3c2C)cc1 (centres undefined)
6,10200 nM,Cc1ccc(Cc2c(C)nc3nc(SCC(=O)NCCN4CCN(S(=O)(=O)c5ccccc5)CC4)nn3c2C)cc1
7,inactive,Cc1ccc(Cc2c(C)nc3nc(SCC(=O)NCCN4CCN(Cc5ccc(Cl)cc5)CC4)nn3c2C)cc1
8,inactive,Cc1ccc(Cc2c(C)nc3nc(SCC(=O)NCCN4CCN(C(=O)OC(C)(C)C)CC4)nn3c2C)cc1
9,1000 nM,Cc1ccc(Cc2c(C)nc3nc(SCC(=O)NCCN4CCOCC4)nn3c2C)cc1
10,inactive,Cc1ccc(Cc2c(C)nc3nc(SCC(=O)NCCN4CCCCC4)nn3c2C)cc1
11,1600 nM,Cc1ccc(Cc2c(C)nc3nc(SCC(=O)NCCN4CCCN(S(=O)(=O)c5ccccc5)CC4)nn3c2C)cc1
12,8400 nM,Cc1ccc(Cc2c(C)nc3nc(SCC(=O)NCCN4CCNCC4)nn3c2C)cc1
13,inactive,Cc1ccc(Cc2c(C)nc3nc(SCC(=O)NCCN4CCN(Cc5ccc(F)cc5)CC4)nn3c2C)cc1
14,510 nM,Cc1ccc(Cc2c(C)nc3nc(SCC(=O)NCCN4CCCN(S(C)(=O)=O)CC4)nn3c2C)cc1
